Laboratory results taken from ChEMBL document CHEMBL3124806, “Imidazopyridine-fused [1,3]-diazepinones: synthesis and antiproliferative activity” (Eur J Med Chem, 2014).
Activity calls are given as the source filed them. The rule behind the calls is not given here.

Assays:
[1] = target: Cyclin-dependent kinase 1 (Homo sapiens) (UniProt P06493); test: Inhibition of human CDK1 at 10 uM
Procedure, shortened: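 Kinase selectivity panel of 19 protein tyrosine kinases and 30 serine/threonine kinases, run by a contract lab (CEREP). Each compound was tested at a single dose of 10 μM in duplicate.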

MDA-MB-435 [2] = test: Induction of apoptosis in human MDA-MB-435 cells assessed as chromatin condensation at 5 uM after 20 hrs by Hoechst 33342 staining-based phase-contrast microscopy; format: functional, cell-based
MDA-MB-435 [3] = test: Cytotoxicity against human MDA-MB-435 cells at 5 uM after 24 hrs by MTT assay; format: functional
Procedure, shortened: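 MDA-MB-435 cells in DMEM/Ham's F12 (1:1) with 10% FCS, 37 °C, 5% CO2. Time course at a fixed 5 µM, incubated 8, 16, 24 or 48 h. Viability then read by MTT reduction (0.5 mg/mL, 4 h), formazan dissolved in EtOH/DMSO, absorbance at 540 nm, as percent living cells.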

MDA-MB-435 [4] = test: Cytotoxicity against human MDA-MB-435 cells after 48 hrs by MTT assay; format: functional, cell-based; settings: MDA-MB-435, 48 h
Procedure, shortened: (§1)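 Melanoma lines grown at 37 °C in humidified 5% CO2: MDA-MB-435 in DMEM/Ham's F12 1:1 with 10% FCS and antibiotics, SK-MEL-2 in RPMI-1640 with 10% FCS. Cells plated 24 h, then exposed 48 h to 100–0.01 µM (dilutions from fresh 100 µM stock in medium). MTT 0.5 mg/mL added for 4 h, crystals dissolved in EtOH/DMSO 1:1, absorbance read at 540 nm. Mean ± SD of three independent experiments.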

SK-MEL-2 [5] = test: Cytotoxicity against human SK-MEL-2 cells assessed as cell growth at 10 uM after 48 hrs by MTT assay relative to untreated control; format: functional; settings: SK-MEL-2, 48 h, read-out: Activity; procedure, shortened: as §1
[6] = Cytotoxicity against human CAL-1 cells assessed as cell growth at 10 uM after 48 hrs by MTT assay relative to untreated control; format: functional; settings: CAL1, 48 h, read-out: Activity
Procedure, shortened: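 CAL1 melanoma cells grown in DMEM with 2 mM L-glutamine and 10% FCS at 37 °C, 5% CO2. Seeded at 10^4 cells/well, grown 24 h, then treated 48 h across 100–0.01 μM (compounds dissolved in medium). Read-out: 0.5 mg mL⁻¹ MTT for 4 h, crystals dissolved in EtOH/DMSO 1:1, absorbance at 540 nm.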

MDA-MB-435 [7] = test: Cytotoxicity against human MDA-MB-435 cells assessed as cell growth at 10 uM after 48 hrs by MTT assay relative to untreated control; format: functional; settings: MDA-MB-435, 48 h, read-out: Activity; procedure, shortened: as §1
MDA-MB-468 = test: Cytotoxicity against human MDA-MB-468 cells after 48 hrs by SRB assay; format: functional; settings: MDA-MB-468, 48 h
Procedure, shortened: (§2)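 NCI-60 five-dose screen: cells exposed continuously for 48 h across 100 to 0.01 µM. Growth or viability estimated by sulforhodamine B protein staining, read spectrophotometrically against untreated controls; IC50 taken from the dose-response.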

[8] = Cytotoxicity against human Hs578T cells after 48 hrs by SRB assay; format: functional; settings: Hs-578T
Procedure, shortened: (§3)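 NCI-60 five-dose testing, 100 to 0.01 µM, under a 48 h continuous-exposure protocol. Growth estimated by SRB protein assay, read spectrophotometrically against untreated controls; IC50 derived from the dose-response.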

RXF 393 = test: Cytotoxicity against human RXF393 cells after 48 hrs by SRB assay; format: functional; settings: RXF 393, 48 h; procedure, shortened: as §2
CAKI-1 = test: Cytotoxicity against human Caki1 cells after 48 hrs by SRB assay; format: functional; settings: CAKI-1, 48 h; procedure, shortened: as §3
OVCAR-8 = test: Cytotoxicity against human OVCAR8 cells after 48 hrs by SRB assay; format: functional; settings: OVCAR-8, 48 h; procedure, shortened: as §2
[9] = Cytotoxicity against human OVCAR4 cells after 48 hrs by SRB assay; format: functional; settings: OVCAR-4, 48 h; procedure, shortened: as §2
OVCAR-3 = test: Cytotoxicity against human OVCAR3 cells after 48 hrs by SRB assay; format: functional; settings: OVCAR-3, 48 h; procedure, shortened: as §2
IGROV-1 = test: Cytotoxicity against human IGROV1 cells after 48 hrs by SRB assay; format: functional; settings: IGROV-1, 48 h; procedure, shortened: as §3
UACC-62 = test: Cytotoxicity against human UACC62 cells after 48 hrs by SRB assay; format: functional; settings: UACC-62, 48 h
Procedure, shortened: (§4)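 NCI-60 five-dose mode on the full human tumour line panel. Concentrations ran from 100 to 0.01 µM with 48 h continuous exposure. Growth was estimated by SRB protein staining against untreated controls, and IC50 values were derived from the dose–response.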

SK-MEL-5 = test: Cytotoxicity against human SK-MEL-5 cells after 48 hrs by SRB assay; format: functional; settings: SK-MEL-5, 48 h; procedure, shortened: as §4
SF-268 = test: Cytotoxicity against human SF268 cells after 48 hrs by SRB assay; format: functional; settings: SF-268, 48 h; procedure, shortened: as §2
SW-620 = test: Cytotoxicity against human SW620 cells after 48 hrs by SRB assay; format: functional; settings: SW-620, 48 h; procedure, shortened: as §4
HCT-116 = test: Cytotoxicity against human HCT116 cells after 48 hrs by SRB assay; format: functional; settings: HCT-116, 48 h; procedure, shortened: as §3
COLO 205 = test: Cytotoxicity against human COLO205 cells after 48 hrs by SRB assay; format: functional; settings: COLO 205, 48 h; procedure, shortened: as §3
NCI-H460 = test: Cytotoxicity against human NCI-H460 cells after 48 hrs by SRB assay; format: functional; settings: NCI-H460, 48 h; procedure, shortened: as §2
NCI-H226 = test: Cytotoxicity against human NCI-H226 cells after 48 hrs by SRB assay; format: functional; settings: NCI-H226, 48 h; procedure, shortened: as §2
HOP-92 = test: Cytotoxicity against human HOP92 cells after 48 hrs by SRB assay; format: functional; settings: HOP-92, 48 h; procedure, shortened: as §3
SK-MEL-2 [10] = test: Cytotoxicity against human SK-MEL-2 cells assessed as reduction in cell growth at 1 to 10 uM after 48 hrs by MTT assay relative to untreated control; format: functional; parameters: scale not given: the % may be the effect or the level left; procedure, shortened: as §1
[11] = read-out: LC50 (the source's name)

Sequence of Cyclin-dependent kinase 1 (Homo sapiens) (P06493 whole entry, looked up): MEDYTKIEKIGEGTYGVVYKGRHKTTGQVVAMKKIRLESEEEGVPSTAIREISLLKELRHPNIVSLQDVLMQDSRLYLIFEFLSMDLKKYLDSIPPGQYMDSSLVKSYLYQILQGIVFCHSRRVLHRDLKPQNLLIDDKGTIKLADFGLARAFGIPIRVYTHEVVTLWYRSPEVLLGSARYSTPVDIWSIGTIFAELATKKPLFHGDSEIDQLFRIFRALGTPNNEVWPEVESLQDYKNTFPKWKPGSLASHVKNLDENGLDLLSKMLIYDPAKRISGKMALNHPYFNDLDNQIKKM

C[C@@H]1NC(c2ccc(Br)cc2)=Nc2nc3ccccn3c2C1=O
inhibition [1]: inactive
Activity (MDA-MB-435 [2]): Active
Activity (MDA-MB-435 [3]): 10%
IC50 (MDA-MB-435 [4]): 1.7 µM
growth at 10 µM (SK-MEL-2 [5]): 32%
growth at 10 µM [6]: 12%
growth at 10 µM (MDA-MB-435 [7]): -15%
GI50 (MDA-MB-468): 1.98 µM
TGI (MDA-MB-468): 5.12 µM
CC50 (MDA-MB-468; [11]): > 100 µM
GI50 [8]: 2.81 µM
TGI [8]: 52 µM
CC50 [8, 11]: > 100 µM
GI50 (RXF 393): 10.2 µM
TGI (RXF 393): 51.8 µM
CC50 (RXF 393; [11]): > 100 µM
GI50 (CAKI-1): 3.09 µM
TGI (CAKI-1): > 100 µM
CC50 (CAKI-1; [11]): > 100 µM
GI50 (OVCAR-8): 17 µM
TGI (OVCAR-8): > 100 µM
CC50 (OVCAR-8; [11]): > 100 µM
GI50 [9]: 17.9 µM
TGI [9]: > 100 µM
CC50 [9, 11]: > 100 µM
GI50 (OVCAR-3): 3.34 µM
TGI (OVCAR-3): 17.8 µM
CC50 (OVCAR-3; [11]): > 100 µM
GI50 (IGROV-1): 51.9 µM
TGI (IGROV-1): > 100 µM
CC50 (IGROV-1; [11]): > 100 µM
GI50 (UACC-62): 4.35 µM
TGI (UACC-62): > 100 µM
CC50 (UACC-62; [11]): > 100 µM
GI50 (SK-MEL-5): 2.24 µM
TGI (SK-MEL-5): 40.5 µM
CC50 (SK-MEL-5; [11]): > 100 µM
GI50 (SF-268): 17.2 µM
TGI (SF-268): > 100 µM
CC50 (SF-268; [11]): > 100 µM
GI50 (SW-620): 3.75 µM
TGI (SW-620): > 100 µM
CC50 (SW-620; [11]): > 100 µM
GI50 (HCT-116): 4.04 µM
TGI (HCT-116): > 100 µM
CC50 (HCT-116; [11]): > 100 µM
GI50 (COLO 205): 1.87 µM
TGI (COLO 205): 4.75 µM
CC50 (COLO 205; [11]): 95.8 µM
GI50 (NCI-H460): 3.06 µM
TGI (NCI-H460): > 100 µM
CC50 (NCI-H460; [11]): > 100 µM
GI50 (NCI-H226): 14.7 µM
TGI (NCI-H226): > 100 µM
CC50 (NCI-H226; [11]): > 100 µM
GI50 (HOP-92): 1.16 µM
TGI (HOP-92): 22.9 µM
CC50 (HOP-92; [11]): > 100 µM

C[C@@H]1NC(c2ccccc2)=Nc2nc3ccccn3c2C1=O
Activity (SK-MEL-2 [10]): 20%
